What is called MIC is the lowest concentration that inhibits growth of the organism. The IC50 is the concentration that gives 50% inhibition.

≈ marks a conversion by molar mass, not a printed value. Calls of active or inactive are those of the source. No cut-off for these calls is given here.

Data set [1] deals with Pseudomonas aeruginosa. The data set can be described thus: Antibacterial activity against Pseudomonas aeruginosa ATCC 27853 at 20 uM. Format: functional, organism-based.
In data set [2] the test system is Escherichia coli. The data set can be described thus: Antibacterial activity against Escherichia coli ATCC 25922 at 20 uM. Type of data set: functional, organism-based.
Data set [3] deals with Mycobacterium tuberculosis. In words: Antibacterial activity against Mycobacterium tuberculosis H37Rv assessed as reduction in bacterial growth after 7 days by resazurin assay. Type of data set: functional. To be noted: 168 h. A general note: The colour change of resazurin is a common sign of viable cells or microbes.
Data set [4] has as its system Acinetobacter baumannii. The data set can be described thus: Antibacterial activity against Acinetobacter baumannii ATCC BAA 747 at 20 uM. Format: functional, organism-based.
The subject of data set [5] is Staphylococcus aureus. In words: Antibacterial activity against Staphylococcus aureus ATCC 25923 at 20 uM. Format: functional, organism-based.
Data set [6] relates to Vero. In words: Cytotoxicity against African green monkey Vero cells assessed as reduction in cell viability at 20 uM after 72 hrs by MTT assay. The conditions noted are these: chlorocebus sabaeus. Type of data set: cell-based. (In general: Formazan colour is commonly taken as a measure of viable cells.)
For data set [7], the system named is Mycobacterium tuberculosis. The data set can be described thus: Antibacterial activity against Mycobacterium tuberculosis H37Rv infected in mouse RAW 264.7 cells assessed reduction in bacterial count per well at 5 uM after 3 days (reference value: 2.5 +/- 0.15 log10CFU). Type of data set: functional.
Data set [8] relates to RAW264.7. The data set can be described thus: Cytotoxicity against mouse RAW264.7 cells assessed as decrease in cell viability at 5 uM after 72 hrs by MTT assay. Format: cell-based. To be noted: raw264.7, 72 h.
The test system of data set [9] is HaCaT. In words: Cytotoxicity against human HaCaT cells assessed as reduction in cell viability at 20 uM after 72 hrs by MTT assay. Format: cell-based.
Data set [10] has as its system Mycobacterium tuberculosis. In words: Antibacterial activity against Mycobacterium tuberculosis H37Rv ATCC 25618 assessed as reduction in bacterial growth after 6 days by resazurin assay. Type of data set: functional. To be noted: H37Rv ATCC 25618, 144 h.
The species named for data set [11] is Danio rerio. In words: Toxicity in zebrafish embryo assessed as reduction in embryo viability at 20 uM measured at 72 hrs post fertilization. Type of data set: organism-based. The conditions noted are these: in vivo. Summed up:
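Zebrafish embryos exposed to 20 μM for 72 h; embryo survival scored.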

Data set [12] can be described thus: Thermodynamic solubility of the compound at pH 1.5 after 24 hrs by HPLC analysis. To be noted: buffer, read-out: Therm_solubility. Format: physicochemical.
The species entered for data set [13] is Danio rerio. In words: Toxicity in zebrafish embryo assessed as reduction in heart rate at 5 uM measured at 72 hrs post fertilization by stereo microscopic analysis. Format: organism-based. The conditions noted are these: in vivo.
Data set [14] is described as follows: Selectivity index, ratio of cytotoxic activity for African green monkey Vero cells to MIC for Mycobacterium tuberculosis H37Rv. Format: toxicity, cell-based. The conditions noted are these: read-out: Selectivity Index.
Data set [15] in a line: Inhibition CYP450 in human liver microsomes by HPLC/MS/MS analysis in presence of NADPH. Type of data set: ADME.
Data set [16] in a line: Selectivity index, ratio of cytotoxic activity for human HaCaT cells to MIC for Mycobacterium tuberculosis H37Rv. Format: toxicity, cell-based. The conditions noted are these: read-out: Selectivity Index.
The species entered for data set [17] is Danio rerio. In words: Toxicity in zebrafish embryo assessed as reduction in heart rate at 20 uM measured at 72 hrs post fertilization by stereo microscopic analysis. Type of data set: organism-based. To be noted: in vivo.
Data set [18] relates to Liver. In words: Metabolic stability in human liver S9 fraction at 2 uM measured up to 30 mins by HPLC/MS/MS analysis. To be noted: s9, 0.5 h. Format: ADME, subcellular.
Data set [19] has as its system Mycobacterium tuberculosis. In words: Potency index, ratio of isoniazid MIC to compound MIC for Mycobacterium tuberculosis H37Rv. Format: functional.
A short description of data set [20]: Selectivity index, ratio of cardiac toxicity for zebrafish embryo to MIC for Mycobacterium tuberculosis H37Rv. The conditions noted are these: read-out: Selectivity Index.
Data set [21] is described as follows: Thermodynamic solubility of the compound at pH 7.4 after 24 hrs by HPLC analysis. Type of data set: physicochemical. The conditions noted are these: buffer, read-out: Therm_solubility.
For data set [22], the species on record is Danio rerio. In words: Toxicity in zebrafish embryo assessed as reduction in heart rate at 1 uM measured at 72 hrs post fertilization by stereo microscopic analysis. Type of data set: organism-based. To be noted: in vivo.

On to `COc1ccc2nc(C)cc(OCC(=O)Nc3ccccc3OC)c2c1`, for which the outcome in data set [1], in data set [2], in data set [4] and in data set [5] was inactive. For the same molecule, the results for the MIC in data set [3] and in data set [10] were 0.44 µM (≈ 0.155 µg/mL) and 0.7 µM (≈ 0.247 µg/mL), respectively. Further, the Activity result in [6] was “Non-toxic”; in data set [7], 1.61 log10CFU; in [8], “Non-toxic”; in [9] it was “Non-toxic”.
As for `COc1ccc2nc(C)cc(OCC(=O)Nc3ccc4ccccc4c3)c2c1`, the Activity entry in data set [11] was “Toxic”; in data set [13] it was “Non-toxic”; in data set [17], “Toxic”; in data set [6], “Toxic”; in data set [7], 1.93 log10CFU; in data set [8] it was “Non-toxic”. Also, the figures for the Activity entry in data set [22] and in data set [9] were “Non-toxic” and “Toxic”, respectively. Besides, the outcome in [1], in [2], in data set [4] and in data set [5] was inactive. In addition, the MIC in [3] was 0.05 µM (≈ 0.0186 µg/mL). Further, the results for the solubility thermodynamic at 24 h in data set [12] and in [21] were 30 µM (≈ 11.2 µg/mL) and less than 4.4 µM, respectively. The Selectivity ratio in data set [14], in data set [16] and in [20] was more than 100 throughout. In addition, the IC50 in data set [15] was less than 10 µM. In addition, in [18], the Stability entry is given as “Unstable”. Moreover, the Ratio in data set [19] was 30.

Source of the values: ChEMBL document CHEMBL3804819, “2-(Quinolin-4-yloxy)acetamides Are Active against Drug-Susceptible and Drug-Resistant Mycobacterium tuberculosis Strains” (ACS Med Chem Lett, 2016).
